For data set [1], the target named is T1, Mitogen-activated protein kinase 14 (Homo sapiens, UniProt Q16539). The data set can be described thus: Inhibition of unactive p38alpha. The method in brief: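 Unactive p38α preincubated with compound, then activated by MKK6 and diluted into an MK2 plus substrate mixture (cascade format). IC50 is the mean of three experiments, SD <15%.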
The target of data set [2] is T1, Mitogen-activated protein kinase 14. In words: Inhibition of active p38alpha. The method in brief:
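Compound preincubated with active p38α; kinase activity then read by adding MK2 and its substrate (cascade format). IC50 is the mean of three experiments, SD <15%.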

Another data set addresses CYP2D6 (Homo sapiens, UniProt P10635). The data set can be described thus: Inhibition of CYP2D6 at 3 uM. In kind it is ADME. The method in brief:
(§1)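 Compound tested at 3 µM against a cocktail of CYP1A2, 2C9, 2D6 and 3A4; the result is given as % inhibition for each isoform.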

A short description of data set [3]: Permeability of the compound by PAMPA method. In kind it is ADME.
The target in a further data set is hERG (KCNH2) (Homo sapiens, UniProt Q12809). In words: Displacement of [3H]dofetilide from human ERG at 10 uM. The note with it: probe [3H]dofetilide. Background: Displacement assays read how much labelled ligand stays bound in the presence of the test substance.
hERG (KCNH2), sequence (Q12809 whole entry): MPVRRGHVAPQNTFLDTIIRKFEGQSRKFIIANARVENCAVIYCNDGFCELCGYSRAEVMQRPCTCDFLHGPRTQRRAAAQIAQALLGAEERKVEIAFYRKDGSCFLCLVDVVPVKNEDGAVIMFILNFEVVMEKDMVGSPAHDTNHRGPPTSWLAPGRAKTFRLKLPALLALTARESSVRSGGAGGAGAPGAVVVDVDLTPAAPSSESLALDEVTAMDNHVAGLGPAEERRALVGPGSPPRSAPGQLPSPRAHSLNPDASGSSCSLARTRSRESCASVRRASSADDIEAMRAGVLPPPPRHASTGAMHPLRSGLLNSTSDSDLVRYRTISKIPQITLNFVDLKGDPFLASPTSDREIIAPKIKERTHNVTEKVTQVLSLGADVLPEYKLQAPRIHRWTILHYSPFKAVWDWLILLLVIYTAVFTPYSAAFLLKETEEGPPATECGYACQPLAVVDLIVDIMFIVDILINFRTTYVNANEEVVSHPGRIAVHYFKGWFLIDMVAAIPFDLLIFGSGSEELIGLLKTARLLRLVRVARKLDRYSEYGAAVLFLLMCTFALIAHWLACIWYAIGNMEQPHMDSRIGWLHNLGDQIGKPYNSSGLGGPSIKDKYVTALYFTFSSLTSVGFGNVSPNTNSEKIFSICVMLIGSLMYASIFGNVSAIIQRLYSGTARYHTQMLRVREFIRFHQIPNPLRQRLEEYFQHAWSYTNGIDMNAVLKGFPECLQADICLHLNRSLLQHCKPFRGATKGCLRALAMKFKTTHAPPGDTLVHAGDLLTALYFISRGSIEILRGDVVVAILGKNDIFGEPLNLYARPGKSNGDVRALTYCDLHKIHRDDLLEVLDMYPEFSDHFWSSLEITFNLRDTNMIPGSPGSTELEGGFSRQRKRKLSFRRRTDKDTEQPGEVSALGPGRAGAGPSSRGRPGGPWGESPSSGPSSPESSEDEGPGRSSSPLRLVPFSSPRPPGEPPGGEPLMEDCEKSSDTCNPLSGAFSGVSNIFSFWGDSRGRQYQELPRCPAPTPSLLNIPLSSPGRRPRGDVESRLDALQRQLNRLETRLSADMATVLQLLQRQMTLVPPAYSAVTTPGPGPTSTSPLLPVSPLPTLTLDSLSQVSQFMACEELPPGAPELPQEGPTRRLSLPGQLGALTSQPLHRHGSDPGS
The target of a further data set is CYP2C9 (Homo sapiens, UniProt P11712). In words: Inhibition of CYP2C9 at 3 uM. In kind it is ADME. The method in brief: as §1
CYP2C9, sequence (P11712 whole entry): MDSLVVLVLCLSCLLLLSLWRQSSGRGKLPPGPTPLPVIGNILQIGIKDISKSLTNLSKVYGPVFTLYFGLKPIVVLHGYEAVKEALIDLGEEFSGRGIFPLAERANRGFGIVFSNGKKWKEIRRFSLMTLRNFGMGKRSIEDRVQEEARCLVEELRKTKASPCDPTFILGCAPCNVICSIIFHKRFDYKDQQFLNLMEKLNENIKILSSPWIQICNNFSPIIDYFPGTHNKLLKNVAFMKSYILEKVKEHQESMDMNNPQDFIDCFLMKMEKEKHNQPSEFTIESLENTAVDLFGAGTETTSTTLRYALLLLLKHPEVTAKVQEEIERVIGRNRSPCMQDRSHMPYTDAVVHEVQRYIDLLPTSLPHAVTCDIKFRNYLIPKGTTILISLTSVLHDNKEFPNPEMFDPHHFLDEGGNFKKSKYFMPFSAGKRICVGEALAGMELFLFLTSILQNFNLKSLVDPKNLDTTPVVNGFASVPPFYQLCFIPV
The next data set deals with T2, CYP1A2 (Homo sapiens, UniProt P05177).
T2 sequence (P05177 whole entry): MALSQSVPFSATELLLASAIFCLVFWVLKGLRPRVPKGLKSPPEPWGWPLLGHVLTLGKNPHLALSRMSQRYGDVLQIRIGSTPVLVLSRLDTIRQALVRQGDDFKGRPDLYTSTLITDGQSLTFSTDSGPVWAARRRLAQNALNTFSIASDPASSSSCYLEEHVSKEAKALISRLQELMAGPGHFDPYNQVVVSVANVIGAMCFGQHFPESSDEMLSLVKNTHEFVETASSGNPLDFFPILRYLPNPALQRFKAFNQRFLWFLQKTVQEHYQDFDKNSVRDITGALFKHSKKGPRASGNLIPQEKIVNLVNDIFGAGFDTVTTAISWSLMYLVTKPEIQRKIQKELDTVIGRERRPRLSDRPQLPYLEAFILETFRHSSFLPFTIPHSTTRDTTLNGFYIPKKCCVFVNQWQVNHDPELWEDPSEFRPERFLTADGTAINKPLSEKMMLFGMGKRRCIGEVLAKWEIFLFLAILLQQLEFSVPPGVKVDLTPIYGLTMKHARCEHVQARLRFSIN
The data set can be described thus: Inhibition of CYP1A2 at 3 uM. In kind it is ADME. The method in brief:
as §1

Another data set concerns the target CYP3A4 (Homo sapiens, UniProt P08684). The data set can be described thus: Inhibition of CYP3A4 at 3 uM. It is filed as ADME. The method in brief:
as §1

Data set [4] in a line: Solubility of the compound in phosphate buffer at pH 6.5 by turbidimetric. It is filed as physicochemical. The gist of the method: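 Kinetic solubility measured turbidimetrically in phosphate buffer at pH 6.5. The value is reported as a range between the minimum and maximum kinetic solubility, in µM.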

≈ marks a conversion by molar mass, not a printed value.

CYP3A4, sequence (P08684 whole entry): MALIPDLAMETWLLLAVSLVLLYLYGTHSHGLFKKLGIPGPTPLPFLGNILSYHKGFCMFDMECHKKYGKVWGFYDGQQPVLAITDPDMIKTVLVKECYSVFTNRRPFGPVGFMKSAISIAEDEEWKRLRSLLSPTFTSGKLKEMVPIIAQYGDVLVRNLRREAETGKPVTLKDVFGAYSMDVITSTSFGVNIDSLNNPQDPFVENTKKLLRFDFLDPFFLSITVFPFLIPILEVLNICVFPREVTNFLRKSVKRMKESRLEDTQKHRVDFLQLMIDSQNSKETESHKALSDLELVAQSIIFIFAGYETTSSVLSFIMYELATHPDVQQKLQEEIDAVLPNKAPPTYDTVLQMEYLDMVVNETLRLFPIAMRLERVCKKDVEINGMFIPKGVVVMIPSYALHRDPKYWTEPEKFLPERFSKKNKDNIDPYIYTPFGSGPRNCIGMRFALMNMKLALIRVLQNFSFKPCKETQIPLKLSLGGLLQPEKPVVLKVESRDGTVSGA
T1 sequence (Q16539 whole entry): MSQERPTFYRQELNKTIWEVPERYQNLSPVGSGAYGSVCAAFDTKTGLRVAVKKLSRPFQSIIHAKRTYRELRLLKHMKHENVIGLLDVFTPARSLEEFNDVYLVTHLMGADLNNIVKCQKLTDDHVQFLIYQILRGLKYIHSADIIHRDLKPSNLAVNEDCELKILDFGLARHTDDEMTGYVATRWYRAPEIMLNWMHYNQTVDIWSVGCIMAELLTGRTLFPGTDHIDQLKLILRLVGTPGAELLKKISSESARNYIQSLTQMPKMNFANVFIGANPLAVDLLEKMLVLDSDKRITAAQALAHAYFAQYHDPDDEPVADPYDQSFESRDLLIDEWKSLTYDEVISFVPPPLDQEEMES
CYP2D6, sequence (P10635 whole entry, canonical isoform): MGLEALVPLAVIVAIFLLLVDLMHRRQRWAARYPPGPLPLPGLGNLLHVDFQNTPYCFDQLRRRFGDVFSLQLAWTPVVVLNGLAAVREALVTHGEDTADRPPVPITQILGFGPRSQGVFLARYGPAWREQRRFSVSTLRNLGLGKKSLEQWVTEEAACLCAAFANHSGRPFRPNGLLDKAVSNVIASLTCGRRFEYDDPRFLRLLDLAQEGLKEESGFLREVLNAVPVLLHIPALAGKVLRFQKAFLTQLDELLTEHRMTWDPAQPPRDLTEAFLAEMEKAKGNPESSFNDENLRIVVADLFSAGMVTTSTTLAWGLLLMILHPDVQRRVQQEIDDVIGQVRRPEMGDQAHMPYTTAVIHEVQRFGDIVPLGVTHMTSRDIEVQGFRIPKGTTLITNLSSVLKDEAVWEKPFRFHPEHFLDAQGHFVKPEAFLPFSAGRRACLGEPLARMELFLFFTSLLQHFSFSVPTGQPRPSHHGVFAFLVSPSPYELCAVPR

As a reminder, the IC50 is the midpoint of a concentration-inhibition curve. A lower IC50 goes with greater potency in that assay. As to `CC(C)(C)c1cc(NC(=O)Nc2ccccc2)n(-c2cccc(CN)c2)n1`, the figures for the IC50 in data set [1] and in [2] were 2850 nM and above 16700 nM, respectively.
For `CC(C)(C)c1cc(NC(=O)Nc2ccccc2)n(-c2cccc(CNC(=O)CN)c2)n1`, the half-maximal inhibitory concentration (IC50) in [1] was 176 nM; in data set [2] it was 2300 nM.
Turning to `COC(=O)NCC(=O)NCc1cccc(-n2nc(C(C)(C)C)cc2NC(=O)Nc2ccccc2)c1`, the IC50 in data set [1] was found to be 176 nM; in data set [2], 287 nM.
Turning to `CC(C)(C)c1cc(NC(=O)Nc2ccccc2)n(-c2cccc(CNC(=O)CNC=O)c2)n1`, the IC50 in data set [1] came to 68 nM; in [2], 332 nM.
Usually inhibition stands for the change of the read-out against control, counted positive when it falls. For orientation: Papp means the rate of passage across a membrane or cell layer, normalised by area and donor concentration. As a reminder, the solubility (kinetic) is solubility judged after dilution from a stock solution rather than from solid. Take `CC(=O)NCC(=O)NCc1cccc(-n2nc(C(C)(C)C)cc2NC(=O)Nc2ccccc2)c1`: the inhibition at 3 µM is 2% against CYP2D6, 0% at CYP2C9, 5% against CYP1A2 and 0% at CYP3A4. The Papp in data set [3] stood at 7.38 ×10⁻⁶ cm/s. In addition, the inhibition at 10 µM on hERG (KCNH2) was -11%. Further, the results for the IC50 in data set [1] and in [2] were 6 nM and 34 nM, respectively. For the same molecule, in data set [4], the kinetic solubility was above 200 µM.
Regarding `CC(C)(C)c1cc(NC(=O)Nc2ccccc2)n(-c2cccc(CNC(=O)CNC(=O)c3ccccc3)c2)n1`, the figures for the half-inhibitory concentration (IC50) in [1] and in [2] were 169 nM and 441 nM, respectively.
Consider `CC(C)(C)c1cc(NC(=O)Nc2ccccc2)n(-c2cccc(CNC(=O)CNC(=O)c3cccnc3)c2)n1`, for which the IC50 in [1] was 51 nM; in [2], 205 nM.
Consider `Cc1cc(C(=O)NCC(=O)NCc2cccc(-n3nc(C(C)(C)C)cc3NC(=O)Nc3ccccc3)c2)no1`, for which the concentration for half-maximal inhibition (IC50) is 38 nM in [1] and 243 nM in [2].
Consider `CC(C)(C)c1cc(NC(=O)Nc2ccccc2)n(-c2cccc(CNC(=O)CNC(=O)c3ccco3)c2)n1`, for which the results for the IC50 in [1] and in [2] were 18 nM and 88 nM, respectively.
In the case of `CC(=O)NC(C)C(=O)NCc1cccc(-n2nc(C(C)(C)C)cc2NC(=O)Nc2ccccc2)c1` (stereo not given), the concentration for half-maximal inhibition (IC50) in data set [1] amounted to 168 nM; in [2] it was 480 nM.
`CC(=O)NC1(C(=O)NCc2cccc(-n3nc(C(C)(C)C)cc3NC(=O)Nc3ccccc3)c2)CCCC1`: the half-maximal inhibitory concentration (IC50) was found to be 715 nM in data set [1] and 4550 nM in [2].
Consider `CC(C)(C)c1cc(NC(=O)Nc2ccccc2)n(-c2cccc(CNC(=O)CNS(C)(=O)=O)c2)n1`, for which the IC50 turned out to be 108 nM in data set [1] and 649 nM in data set [2].
For `CC(=O)NCC(=O)N(C)Cc1cccc(-n2nc(C(C)(C)C)cc2NC(=O)Nc2ccccc2)c1`, the 50% inhibitory concentration (IC50) in [1] was found to be 211 nM; in data set [2], 1600 nM.
Consider `CC(C)(C)c1cc(NC(=O)Nc2ccccc2)n(-c2cccc(CNC(=O)CN3CCCC3=O)c2)n1`, for which the IC50 in [1] is 68 nM; in data set [2], 296 nM.
For `CC(C)(C)c1cc(NC(=O)Nc2ccccc2)n(-c2cccc(CNC(=O)CN3CCOC3=O)c2)n1`, the half-maximal inhibitory concentration (IC50) in data set [1] came to 185 nM; in data set [2], 599 nM.
`CC(C)(C)c1cc(NC(=O)Nc2ccccc2)n(-c2cccc(CNC(=O)Cn3ccccc3=O)c2)n1`: the inhibition at 3 µM was 21% against CYP2D6, 6% at CYP2C9, 4% on CYP1A2 and 30% against CYP3A4. The apparent permeability coefficient (Papp) in data set [3] came to 12.9 ×10⁻⁶ cm/s. Further, the inhibition at 10 µM on hERG (KCNH2) came out at 9%. Further, the IC50 in data set [1] was 16 nM; in data set [2], 63 nM. In data set [4], the kinetic solubility came out at 50 µM (≈ 24.9 µg/mL).
For `CC(C)(C)c1cc(NC(=O)Nc2ccccc2)n(-c2cccc(CNC(=O)Cn3ccnc3)c2)n1`, the IC50 was found to be 231 nM in data set [1] and 536 nM in data set [2].
`Cc1nccn1CC(=O)NCc1cccc(-n2nc(C(C)(C)C)cc2NC(=O)Nc2ccccc2)c1`: the IC50 in data set [1] stood at 132 nM; in data set [2], 677 nM.
As for `CC(C)(C)c1cc(NC(=O)Nc2ccccc2)n(-c2cccc(CNC(=O)Cn3cccn3)c2)n1`, the concentration for half-maximal inhibition (IC50) in [1] was 48.8 nM; in data set [2] it was 135 nM.
For `Cc1ccn(CC(=O)NCc2cccc(-n3nc(C(C)(C)C)cc3NC(=O)Nc3ccccc3)c2)n1`, the inhibition at 3 µM on CYP2D6 came to 18%; on CYP2C9, 5%; at CYP1A2 it was 4%; at CYP3A4 it was 26%. Also, in data set [3], the apparent permeability (Papp) stood at 4.8 ×10⁻⁶ cm/s. Further, the inhibition at 10 µM at hERG (KCNH2) was found to be 3%. Besides, the half-inhibitory concentration (IC50) in data set [1] was 27.9 nM; in data set [2], 201 nM. In data set [4], the kinetic solubility was 100 µM (≈ 48.6 µg/mL).
Regarding `Cc1cc(C)n(CC(=O)NCc2cccc(-n3nc(C(C)(C)C)cc3NC(=O)Nc3ccccc3)c2)n1`, the results for the IC50 in [1] and in data set [2] were 78.2 nM and 331 nM, respectively.
Take `CC(C)(C)c1cc(NC(=O)Nc2ccccc2)n(-c2cccc(CNC(=O)CCC(=O)O)c2)n1`: the IC50 stood at 37 nM in [1] and 393 nM in data set [2].
On to `CC(C)(CC(=O)NCc1cccc(-n2nc(C(C)(C)C)cc2NC(=O)Nc2ccccc2)c1)C(=O)O`, for which the half-maximal inhibitory concentration (IC50) was found to be 39 nM in [1] and 3680 nM in [2].
With `CC(C)(C)c1cc(NC(=O)Nc2ccccc2)n(-c2cccc(CNC(=O)C3C[C@H]3C(=O)O)c2)n1` (stereo not given in full), the IC50 in data set [1] is 30 nM; in data set [2], 1100 nM.
For the molecule `CC(C)(C)c1cc(NC(=O)Nc2ccccc2)n(-c2cccc(CNC(=O)C3CCCC[C@H]3C(=O)O)c2)n1` (stereo not given in full), the results for the 50% inhibitory concentration (IC50) in data set [1] and in [2] were 57 nM and 3360 nM, respectively.
For the molecule `CC(C)(C)c1cc(NC(=O)Nc2ccccc2)n(-c2cccc(CNC(=O)C3CC=CC[C@H]3C(=O)O)c2)n1` (stereo not given in full), the 50% inhibitory concentration (IC50) is 14 nM in data set [1] and 737 nM in data set [2].
With `CC(C)(C)c1cc(NC(=O)Nc2cccc3ccccc23)n(-c2cccc(CNC(=O)CCC(=O)O)c2)n1`, the IC50 in [1] was 5 nM; in data set [2] it was 6 nM.

The values above are taken from ChEMBL document CHEMBL1208762, “Enhanced selectivity profile of pyrazole-urea based DFG-out p38alpha inhibitors” (Bioorg Med Chem Lett, 2010).
